Experimental data reported in ChEMBL document CHEMBL4680268, “Pharmacomodulations of the benzoyl-thiosemicarbazide scaffold reveal antimicrobial agents targeting d-alanyl-d-alanine ligase in bacterio” (Eur J Med Chem, 2020).
Converted amounts (≈) assume the structure as drawn. The source made the active and inactive calls. No cut-off for these calls is given here.

Columns and labels:
[1] = Inhibition of Ddl in Streptococcus faecalis ATCC 8043 using D-[1-14C]-alanine as substrate preincubated with enzyme for 40 mins followed by substrate and addition and measured after 30 mins by TLC analysis; design: species or system Enterococcus faecalis
Staphylococcus aureus [2] = assay: Antibacterial activity against hospital-acquired vancomycin resistant Staphylococcus aureus VRS-1 assessed as reduction in bacterial growth incubated for 18 to 24 hrs by broth microdilution method; assay type: functional; conditions: time 18-24 hrs
In short: (§1)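 Broth microdilution in cation-adjusted Mueller-Hinton broth per CLSI; inoculum 10⁶ bacteria/mL. Two-fold serial dilutions, compound in broth with 5% DMSO mixed 1:1 with bacterial suspension, giving 2.5% DMSO final. Top concentration 0.1, 0.4 or 0.8 mM depending on solubility. Incubated 18–24 h at 37 °C. MIC = lowest concentration preventing visible growth.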

Cell membrane [3] = assay: Disruption of bacterial cell membrane in Staphylococcus aureus ATCC 25923 assessed as increase in PI uptake at 1 to 5 times MIC measured every 10 mins for 2 hrs by PI dye based spectrophotometry
In short: (§2)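 Mid-log S. aureus ATCC 25923 (grown in MHB from OD₆₀₀ 0.05) washed into BET buffer (pH 7.5) at 1.11×10⁶ CFU/mL with 12 nM propidium iodide; compound at 1, 2, 5× MIC, 5% DMSO final. SDS 0.5% positive, buffer negative control. Fluorescence (ex 532/em 620 nm) read in the dark every 10 min for 2 h; triplicate.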

Staphylococcus aureus [4] = assay: Antibacterial activity against community-acquired methicillin and erythromycin resistant Staphylococcus aureus SA325 assessed as reduction in bacterial growth incubated for 18 to 24 hrs by broth microdilution method; assay type: functional; conditions: time 18-24 hrs; in short: as §1
Staphylococcus aureus [5] = assay: Antibacterial activity against methicillin and linezolid resistant Staphylococcus aureus NRS119 assessed as reduction in bacterial growth incubated for 18 to 24 hrs by broth microdilution method; assay type: functional; conditions: time 18-24 hrs; in short: as §1
Staphylococcus aureus [6] = assay: Antibacterial activity against hospital-acquired methicillin/ciprofloxacin and moxifloxacin resistant Staphylococcus aureus SA481 assessed as reduction in bacterial growth incubated for 18 to 24 hrs by broth microdilution method; assay type: functional; conditions: time 18-24 hrs; in short: as §1
Staphylococcus aureus [7] = assay: Antibacterial activity against methicillin resistant and vancomycin intermediate resistant Staphylococcus aureus MU50 assessed as reduction in bacterial growth incubated for 18 to 24 hrs by broth microdilution method; assay type: functional; conditions: time 18-24 hrs; in short: as §1
Enterococcus faecalis [8] = assay: Antibacterial activity against vancomycin resistant Enterococcus faecalis BM4575 harboring VanE genotype, constitutive expression of Ddl and VanE D-Ala-D-Ser ligase assessed as reduction in bacterial growth incubated for 18 to 24 hrs by broth microdilution method; assay type: functional; conditions: time 18-24 hrs; in short: as §1
Staphylococcus aureus [9] = assay: Inhibition of Ddl in Staphylococcus aureus ATCC 25923 assessed as increase in D-Ala/D-Ala-D-Ala ratio at 2 times MIC incubated for 30 mins by UHPLC-MS/MS analysis
In short: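 Log-phase S. aureus ATCC 25923 in MHB with 5% DMSO (from OD₆₀₀ 0.05) treated with compound at 2× MIC for 0–30 min; untreated and D-cycloserine 2× MIC controls. Cells chilled, pelleted, washed in M9, lysed in ice-cold MeOH/H₂O/formic acid 80:20:0.1, supernatants derivatized with Marfey's reagent in triplicate; L-Ala, D-Ala, D-Ala-D-Ala quantified by UPLC-MS/MS.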

Staphylococcus aureus [10] = assay: Antibacterial activity against Staphylococcus aureus ATCC 25923 assessed as reduction in bacterial growth incubated for 18 to 24 hrs by broth microdilution method; assay type: functional; conditions: time 18-24 hrs
[11] = Inhibition of recombinant Enterococcus faecalis C-terminal His6-tagged DdlB expressed in Escherichia coli LMG194 using D-Ala as substrate preincubated with enzyme for 30 mins followed by substrate addition and measured after 20 mins by malachite green based colorimetric analysis
In short: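 DdlB (20 mg/L) malachite green phosphate assay: enzyme, inhibitor and 500 µM ATP preincubated 30 min at 30 °C in Tris-HCl pH 7.4 buffer with MgCl₂, KCl and 10% DMSO, then 1 mM D-Ala for 20 min; A650 read. IC₅₀ from 11 concentrations, also run with 0.01% Triton X-100; mean ± SD of triplicates, n ≥ 2; EC₅₀ given where maximal inhibition stayed below 50%.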

Enterococcus faecalis [12] = assay: Antibacterial activity against vancomycin resistant Enterococcus faecalis JH2-2::C1 harboring constitutive expression of Ddl and vanB ligase assessed as reduction in bacterial growth incubated for 18 to 24 hrs by broth microdilution method; assay type: functional; conditions: time 18-24 hrs; in short: as §1
Enterococcus faecalis [13] = assay: Antibacterial activity against Enterococcus faecalis ATCC 29212 assessed as reduction in bacterial growth incubated for 18 to 24 hrs by broth microdilution method; assay type: functional; conditions: time 18-24 hrs
Enterococcus faecalis [14] = assay: Antibacterial activity against vancomycin resistant Enterococcus faecalis BM4390 harboring VanB mutant with inactive Ddl and constitutive expression of D-Ala-D-Lac assessed as reduction in bacterial growth incubated for 18 to 24 hrs by broth microdilution method; assay type: functional; conditions: time 18-24 hrs; in short: as §1
Cell membrane [15] = assay: Disruption of bacterial cell membrane in Staphylococcus aureus ATCC 25923 assessed as reduction in bacterial colonies at 5X MIC measured after 2 hrs by time-kill kinetics assay
Pseudomonas aeruginosa = assay: Antibacterial activity against Pseudomonas aeruginosa PAO1 assessed as reduction in bacterial growth incubated for 18 to 24 hrs by broth microdilution method; assay type: functional, organism-based; conditions: time 18-24 hrs
In short: (§3)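 Microdilution in cation-adjusted Mueller-Hinton broth per CLSI; two-fold compound series in CAMHB with 5% DMSO mixed 1:1 with bacterial suspension, giving 10⁶ bacteria/mL inoculum and 2.5% DMSO final. Top concentrations 0.1, 0.4 or 0.8 mM depending on solubility. Incubated 18–24 h at 37 °C; MIC read as lowest concentration preventing visible growth.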

[16] = Cytotoxicity against human THP-1 cells assessed as reduction in cell viability at 2 times MIC measured after 1 to 2 hrs by trypan blue exclusion assay; assay type: cell-based; conditions: time 1-2 hrs, read-out: INH
In short: (§4)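 Aliquots taken at 1, 2, 6, 24 h, mixed 1:1 with 0.4% Trypan blue for 5 min; percent blue-stained cells counted by light microscopy. DMSO control; triplicate, mean ± SD.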

Staphylococcus aureus [17] = assay: Bactericidal activity against Staphylococcus aureus ATCC 25923 assessed as reduction in bacterial growth at 5 times MIC measured after 7 hrs by time kill assay; assay type: functional, organism-based
In short: (§5)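 S. aureus ATCC 25923 grown overnight in CAMHB, pelleted, resuspended; compound added at 1, 2 or 5× MIC to give 10⁶ CFU/mL start with 5% DMSO (DMSO-only control). Sampled at 0, 5, 15, 30 min, 1, 2, 7, 24 h; 10-fold PBS dilutions plated on charcoal TSA, counted after 24 h at 37 °C. Bactericidal = ≥3-log₁₀ drop in 24 h; triplicate, mean ± SD.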

Klebsiella pneumoniae = assay: Antibacterial activity against Klebsiella pneumoniae ATCC700603 assessed as reduction in bacterial growth incubated for 18 to 24 hrs by broth microdilution method; assay type: functional, organism-based; conditions: 700603, time 18-24 hrs; in short: as §3
THP-1 [18] = assay: Cytotoxicity against human THP-1 cells assessed as reduction in cell viability at 1 times MIC measured after 1 to 2 hrs by trypan blue exclusion assay; assay type: cell-based; conditions: time 1-2 hrs; in short: as §4
[19] = Solubility of the compound in 1% DMSO at 5XMIC against Staphylococcus aureus ATCC 25923; assay type: physicochemical
Cell membrane [20] = assay: Disruption of bacterial cell membrane in Staphylococcus aureus ATCC 25923 assessed as increase in PI uptake at 5 times MIC measured every 10 mins for 1 hr by PI dye based spectrophotometry; in short: as §2
Staphylococcus aureus [21] = assay: Bacteriostatic activity against Staphylococcus aureus ATCC 25923 assessed as reduction in bacterial growth at 1 and 2 times MIC measured upto 24 hrs by time kill assay; assay type: functional, organism-based; conditions: time hrs <=24; in short: as §5
Escherichia coli = assay: Antibacterial activity against Escherichia coli ATCC 25922 assessed as reduction in bacterial growth incubated for 18 to 24 hrs by broth microdilution method; assay type: functional, organism-based; conditions: time 18-24 hrs; in short: as §3
THP-1 [22] = assay: Cytotoxicity against human THP-1 cells assessed as reduction in cell viability at 2 to 5 times MIC measured after 6 hrs by trypan blue exclusion assay; assay type: cell-based; conditions: thp-1, 6 h; in short: as §4
THP-1 [23] = assay: Cytotoxicity against human THP-1 cells assessed as reduction in cell viability at 1 times MIC measured after 6 hrs by trypan blue exclusion assay; assay type: cell-based; conditions: thp-1, 6 h; in short: as §4
Staphylococcus aureus [24] = assay: Bactericidal activity against Staphylococcus aureus ATCC 25923 assessed as reduction in bacterial growth at 5 times MIC measured after 24 hrs by time kill assay; assay type: functional, organism-based; in short: as §5
Cell membrane [25] = assay: Disruption of bacterial cell membrane in Staphylococcus aureus ATCC 25923 assessed as increase in PI uptake by measuring increase in fluorescence intensity at 5 times MIC measured every 10 mins for 2 hrs by PI dye based spectrophotometry; in short: as §2

Structure (SMILES) | MIC (Staphylococcus aureus [2]) [µM] | MIC (Staphylococcus aureus [4]) [µM] | MIC (Staphylococcus aureus [5]) [µM] | MIC (Staphylococcus aureus [6]) [µM] | MIC (Staphylococcus aureus [7]) [µM] | MIC (Enterococcus faecalis [8]) [µM] | inhibition (Staphylococcus aureus [9]) | MIC (Staphylococcus aureus [10]) [µM] | IC50 [11] [µM] | MIC (Enterococcus faecalis [12]) [µM] | MIC (Enterococcus faecalis [13]) [µM] | MIC (Enterococcus faecalis [14]) [µM] | Activity (Cell membrane [15]) [log10CFU/ml] | Activity (Pseudomonas aeruginosa) | cytotoxicity at 2 x MIC [16] [%] | Activity (Klebsiella pneumoniae) | Activity (THP-1 [18]) | Activity (Staphylococcus aureus [21]) | Activity (Escherichia coli) | also measured
C[C@@H](CP(=O)(O)[C@@H](C)N)C(=O)O | – | – | – | – | – | – | – | – | – | – | – | – | – | – | – | – | – | – | – | Ki [1]: 4 µM
N[C@H]1CONC1=O [LEVCYCLOSERINE] | 157 (≈ 16 µg/mL) | 1250 (≈ 128 µg/mL) | 627 (≈ 64 µg/mL) | 1250 (≈ 128 µg/mL) | 627 (≈ 64 µg/mL) | > 5020 | Active | 313 (≈ 32 µg/mL) | 262 | 5020 (≈ 512 µg/mL) | 1250 (≈ 128 µg/mL) | 5020 (≈ 512 µg/mL) | – | – | – | – | – | – | – | Activity (Cell membrane [3]): inactive
Oc1ccccc1-c1n[nH]c(=S)n1-c1ccc(Cl)c(Cl)c1 | 400 (≈ 135 µg/mL) | 400 (≈ 135 µg/mL) | 400 (≈ 135 µg/mL) | 800 (≈ 271 µg/mL) | 400 (≈ 135 µg/mL) | 400 (≈ 135 µg/mL) | Active | 400 (≈ 135 µg/mL) | 299 | 400 (≈ 135 µg/mL) | 400 (≈ 135 µg/mL) | > 800 | 2 | inactive | 5 | inactive | Non-Toxic | Active | inactive | Activity (Staphylococcus aureus [17]): Active; solubility [19]: Insoluble; Activity (Cell membrane [20]): Active
Oc1ccccc1/C=N/NC(=S)Nc1ccc(Cl)c(Cl)c1 | 12.5 (≈ 4.25 µg/mL) | 25 (≈ 8.51 µg/mL) | 12.5 (≈ 4.25 µg/mL) | 25 (≈ 8.51 µg/mL) | 25 (≈ 8.51 µg/mL) | 6.25 (≈ 2.13 µg/mL) | Active | 12.5 (≈ 4.25 µg/mL) | 1.48 | 3.12 (≈ 1.06 µg/mL) | 12.5 (≈ 4.25 µg/mL) | 6.25 (≈ 2.13 µg/mL) | < 1 | inactive | 5 | inactive | Non-Toxic | Active | inactive | Activity (THP-1 [22]): Toxic; Activity (THP-1 [23]): Non-Toxic; Activity (Staphylococcus aureus [24]): Active; Activity (Cell membrane [25]): 15 RFU
